Assay results taken from ChEMBL document CHEMBL1275434, “In vitro evaluation of CBR-2092, a novel rifamycin-quinolone hybrid antibiotic: studies of the mode of action in Staphylococcus aureus” (Antimicrob Agents Chemother, 2008).
Converted amounts (≈) assume the structure as drawn. The source made the active and inactive calls. The rule behind the calls is not given here.

Legend:
[1] = tested on: Staphylococcus aureus; test: Antimicrobial activity against wild-type Staphylococcus aureus CB190; assay type: functional
[2] = tested on: Staphylococcus aureus; test: Antimicrobial activity against Staphylococcus aureus CB1880 harboring rpoB R484H mutant gene by broth microdilution method; assay type: functional
In short: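 CLSI broth microdilution MIC in MHII broth with 0.002% (vol/vol) polysorbate 80. Isolates came from daily stepwise broth passage at sub-MIC drug (MHII without polysorbate 80, 10^6 CFU/ml inoculum, 20–24 h shaking at 37°C), were purified drug-free, and were sequenced at target loci.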

[3] = tested on: Staphylococcus aureus; test: Antimicrobial activity against Staphylococcus aureus CB1880 harboring rpoB R484H mutant gene; assay type: functional
[4] = tested on: Staphylococcus aureus; test: Antimicrobial activity against Staphylococcus aureus CB1882 harboring rpoB R484H mutant gene, L520 deficient gyrA gene and R236 duplicated parC gene; assay type: functional
[5] = tested on: Staphylococcus aureus; test: Antimicrobial activity against Staphylococcus aureus CB1883 harboring rpoB R484H mutant gene, L520 deficient gyrA gene, gyrA S84L mutant gene and R236 duplicated par C gene by agar dilution method; assay type: functional
In short: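 CLSI agar dilution MIC on MHII base medium against stepwise-passage isolates; passage was in MHII broth without polysorbate 80, daily at 37°C.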

[6] = tested on: Staphylococcus aureus; test: Antimicrobial activity against Staphylococcus aureus CB1884 harboring rpoB R484H mutant gene, L520 deficient gyrA gene, gyrA S84L mutant gene, R236 duplicated par C gene and parC H103Y mutant gene; assay type: functional
[7] = tested on: Staphylococcus aureus; test: Antimicrobial activity against Staphylococcus aureus CB370 harboring rpoB H481Y mutant gene by broth microdilution method; assay type: functional
In short: (§1)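 CLSI broth microdilution MIC in cation-adjusted Mueller-Hinton (MHII) broth supplemented with 0.002% (vol/vol) polysorbate 80, included to limit compound loss to plastic surfaces.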

[8] = tested on: Staphylococcus aureus; test: Antimicrobial activity against Staphylococcus aureus CB370 harboring rpoB H481Y mutant gene by agar dilution method; assay type: functional
In short: (§2)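 CLSI agar dilution MIC with cation-adjusted Mueller-Hinton (MHII) agar as the base medium.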

[9] = tested on: Staphylococcus aureus; test: Antimicrobial activity against Staphylococcus aureus CB815 harboring rpoB H481Y, gyrA […] and parC S80F mutant genes by broth microdilution method; assay type: functional; in short: as §1
[10] = tested on: Staphylococcus aureus; test: Antimicrobial activity against Staphylococcus aureus CB815 harboring rpoB H481Y, gyrA […] and parC S80F mutant genes by agar dilution method; assay type: functional; in short: as §2
[11] = tested on: Staphylococcus aureus; test: Antimicrobial activity against Staphylococcus aureus CB1953 harboring rpoB H481Y, gyrA S84L, gyrA V598I, parC S80F, parC R570H mutant genes selected after CBR-2092 exposure for 7 days by broth microdilution method; assay type: functional; details: CB1953, 168 h; in short: as §1
[12] = tested on: Staphylococcus aureus; test: Antimicrobial activity against Staphylococcus aureus CB1953 harboring rpoB H481Y, gyrA S84L, gyrA V598I, parC S80F, parC R570H mutant genes selected after CBR-2092 exposure for 7 days by agar dilution method; assay type: functional; details: CB1953, 168 h
In short: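 CLSI agar dilution MIC on MHII base medium against strains from multistep passage (up to 20–21 days) of parents with preexisting rifamycin and/or quinolone resistance.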

[13] = tested on: Staphylococcus aureus; test: Antimicrobial activity against Staphylococcus aureus CB1954 harboring rpoB H481Y, gyrA S84L, K809 deficient gyrA, parC S80F, parC A523D mutant genes selected after CBR-2092 exposure for 7 days by agar dilution method; assay type: functional; details: CB1954, 168 h; in short: as §2
[14] = Inhibition of Staphylococcus aureus wild-type RNA polymerase RpoB
In short: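 Recombinant S. aureus σA RNA polymerase holoenzyme in a single-round transcription assay using the pGL2B-T7A1-G-less template. The 272-nucleotide G-less RNA product was quantified by gel electrophoresis. IC50 is the concentration halving the product formed without test agent.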

[15] = Inhibition of Staphylococcus aureus RpoB H481Y mutant
In short: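 Recombinant S. aureus σA RNA polymerase holoenzyme carrying RpoB H481Y. Single-round transcription of the pGL2B-T7A1-G-less template. The 272-nt G-less RNA product is quantified by gel electrophoresis. IC50 is the concentration that inhibits 50% of product formed without inhibitor.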

[16] = tested on: Staphylococcus aureus; test: Antimicrobial activity against Staphylococcus aureus CB812 harboring rpo B H481Y and gyrA S84L mutant genes by broth microdilution method; assay type: functional; in short: as §1
[17] = tested on: Staphylococcus aureus; test: Inhibition of DNA synthesis in Staphylococcus aureus CB190 assessed as decrease in [methyl-3H]thymidine incorporation at 0.5 ug/ml; assay type: functional, organism-based
[18] = tested on: Staphylococcus aureus; test: Inhibition of protein synthesis in rifamycin-resistant Staphylococcus aureus CB370 harboring rpoB H481Y mutant gene assessed as decrease in L-[3,4,5-3H]leucine incorporation at 0.5 ug/ml; assay type: functional, organism-based
In short: (§3)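 Time-course radiolabel incorporation in S. aureus cultures with test agent. Precursors: [methyl-3H]thymidine (DNA), [5,6-3H]uridine (RNA), L-[3,4,5-3H]leucine (protein), [2,3-3H]D-alanine (cell wall). At each time point, incorporation with agent is expressed relative to the DMSO-treated control culture as percent incorporation. Time-zero incorporation is set to 100%.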

[19] = tested on: Staphylococcus aureus; test: Inhibition of protein synthesis in quinolone-resistant Staphylococcus aureus CB814 harboring gyrA S84L and parC S80F mutant genes assessed as decrease in L-[3,4,5-3H]leucine incorporation at 0.5 ug/ml; assay type: functional, organism-based; in short: as §3
[20] = tested on: Staphylococcus aureus; test: Antimicrobial activity against rifampin-sensitive Staphylococcus aureus CB190 by broth microdilution method; assay type: functional; in short: as §1
[21] = tested on: Staphylococcus aureus; test: Antimicrobial activity against rifampin-sensitive Staphylococcus aureus CB190 harboring rpoB D471Y mutant gene by broth microdilution method; assay type: functional; in short: as §1
[22] = tested on: Staphylococcus aureus; test: Antimicrobial activity against rifampin-sensitive Staphylococcus aureus CB190 harboring rpoB E473 mutant gene by broth microdilution method; assay type: functional; in short: as §1
[23] = tested on: Staphylococcus aureus; test: Antimicrobial activity against rifampin-sensitive Staphylococcus aureus CB190 harboring rpoB D471G mutant gene by broth microdilution method; assay type: functional; in short: as §1
[24] = tested on: Staphylococcus aureus; test: Antimicrobial activity against Staphylococcus aureus CB1430 harboring rpoB H481Y, parE E474K and gyrA S84L mutant genes selected after 0.18 ug/ml drug exposure by broth microdilution method; assay type: functional
In short: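 CLSI broth microdilution MIC in cation-adjusted Mueller-Hinton (MHII) broth with 0.002% (vol/vol) polysorbate 80. Single-step mutants were selected on agar […], purified by drug-free passage, their phenotype re-verified, and resistance loci sequenced.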

[25] = tested on: Staphylococcus aureus; test: Antimicrobial activity against Staphylococcus aureus CB1334 harboring rpoB H481Y, parC S80F,Q27H and gyrA S84L mutant genes selected after 0.8 ug/ml drug exposure by broth microdilution method; assay type: functional
[26] = tested on: Staphylococcus aureus; test: Antimicrobial activity against Staphylococcus aureus CB1354 harboring rpoB H481Y, parC S80F, parE R455H and gyrA S84L mutant genes selected after 0.53 ug/ml drug exposure by broth microdilution method; assay type: functional
[27] = tested on: Staphylococcus aureus; test: Antimicrobial activity against Staphylococcus aureus CB809 harboring rpoB H481Y and parC S80F mutant genes by broth microdilution method
[28] = tested on: Staphylococcus aureus; test: Antimicrobial activity against Staphylococcus aureus CB1891 harboring […], parE P587S and parE F638V mutant genes by broth microdilution method
[29] = tested on: Staphylococcus aureus; test: Antimicrobial activity against Staphylococcus aureus CB1419 harboring rpoB H481Y and gyrA G572D mutant genes selected after 0.1 ug/ml drug exposure by broth microdilution method

CO[C@H]1/C=C/O[C@@]2(C)Oc3c(C)c(O)c4c(O)c(c(/C=N/N5CCC(N(C)C6([C@@H]7CCN(c8c(F)cn9c(=O)c(C(=O)O)cc(C%10CC%10)c9c8C)C7)CC6)CC5)c(O)c4c3C2=O)NC(=O)/C(C)=C\C=C\[C@H](C)[C@H](O)[C@@H](C)[C@@H](O)[C@@H](C)[C@H](OC(C)=O)[C@@H]1C
Time [1]: 38 min | MIC [2]: 0.12 µg/mL (≈ 0.0996 µM) | Time [3]: 43 min | Time [4]: 45 min | MIC [5]: 1 µg/mL (≈ 0.83 µM) | Time [6]: 65 min | MIC [7]: 0.12 µg/mL (≈ 0.0996 µM) | MIC [8]: 0.03 µg/mL (≈ 0.0249 µM) | MIC [9]: 1 µg/mL (≈ 0.83 µM) | MIC [10]: 0.25 µg/mL (≈ 0.207 µM) | MIC [11]: 16 µg/mL (≈ 13.3 µM) | MIC [12]: 2 µg/mL (≈ 1.66 µM) | MIC [13]: 2 µg/mL (≈ 1.66 µM) | IC50 [14]: 34 nM | IC50 [15]: > 25000 nM | MIC [16]: 0.5 µg/mL (≈ 0.415 µM) | Activity [17]: Active | Activity [18]: Active | Activity [19]: Active | MIC [20]: 0.015 µg/mL (≈ 0.0124 µM) | MIC [21]: 0.25 µg/mL (≈ 0.207 µM) | MIC [22]: 0.25 µg/mL (≈ 0.207 µM) | MIC [23]: 0.25 µg/mL (≈ 0.207 µM) | MIC [24]: 16 µg/mL (≈ 13.3 µM) | MIC [25]: 8 µg/mL (≈ 6.64 µM) | MIC [26]: 16 µg/mL (≈ 13.3 µM) | MIC [27]: 0.25 µg/mL (≈ 0.207 µM) | MIC [28]: 0.03 µg/mL (≈ 0.0249 µM) | MIC [29]: 1 µg/mL (≈ 0.83 µM)
